Data on 8 compounds can be found in ChEMBL document CHEMBL3593225 (Bioorg Med Chem, 2015).

Assay [1] has as its target T1, 5-hydroxytryptamine receptor 1A (Homo sapiens, UniProt P08908).
T1 sequence (P08908 whole entry): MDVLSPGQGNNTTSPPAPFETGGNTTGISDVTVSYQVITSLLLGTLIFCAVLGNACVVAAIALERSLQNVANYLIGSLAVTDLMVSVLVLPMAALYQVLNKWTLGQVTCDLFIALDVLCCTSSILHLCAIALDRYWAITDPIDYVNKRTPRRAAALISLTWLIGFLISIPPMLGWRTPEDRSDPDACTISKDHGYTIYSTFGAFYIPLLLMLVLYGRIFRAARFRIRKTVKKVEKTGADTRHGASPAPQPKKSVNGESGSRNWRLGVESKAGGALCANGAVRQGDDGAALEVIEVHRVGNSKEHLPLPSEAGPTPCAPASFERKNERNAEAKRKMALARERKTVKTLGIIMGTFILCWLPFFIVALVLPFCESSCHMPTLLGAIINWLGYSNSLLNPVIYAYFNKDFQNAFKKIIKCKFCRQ
Briefly: Agonist activity at human 5-HT1A receptor expressed in human HeLa cell membranes assessed as stimulation of [35S]GTPgammaS binding after 20 mins by liquid scintillation counting analysis. The class given is functional.

For assay [2], the target named is T1, 5-hydroxytryptamine receptor 1A. Briefly: Agonist activity at human 5-HT1A receptor expressed in CHO cells assessed as inhibition of forskolin-stimulated cAMP accumulation after 15 mins by ELISA. The class given is functional, cell-based. Summed up: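 CHO-1A cells (10^4/well) grown 24 h, then 24 h in serum-free DMEM/F-12. Compounds co-incubated with 1 μM forskolin for 15 min at 37 °C in serum-free medium with 5 μM pargyline and 2.5 mM theophylline. Lysis in 1% Triton X-100/0.1 M HCl, cAMP measured by acetylated ELISA. Sigmoidal or Gaussian bell-shaped fits.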
On the technique in general: Cyclic AMP is a second messenger, typically raised through Gs and lowered through Gi signalling.

Assay [3] has as its target T2, 5-hydroxytryptamine receptor 1A (Homo sapiens) (UniProt P08908).
T2 sequence (whole entry): T1 sequence (P08908 whole entry)
Briefly: Agonist activity at human 5-HT1A receptor expressed in CHO cells assessed as inhibition of forskolin-stimulated cAMP accumulation after 15 mins by ELISA relative to 5-HT. Type of assay: functional, cell-based. Summed up: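 CHO-1A cells (10^4/well) grown 24 h, then 24 h in serum-free DMEM/F-12. Compounds co-incubated with 1 μM forskolin for 15 min at 37 °C in serum-free medium with 5 μM pargyline and 2.5 mM theophylline. Lysis in 1% Triton X-100/0.1 M HCl, cAMP measured by acetylated ELISA. Forskolin alone set as 0%, 5-HT maximum as 100%. Sigmoidal or Gaussian bell-shaped fits.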

Assay [4] deals with T2, 5-hydroxytryptamine receptor 1A (Homo sapiens). Briefly: Agonist activity at human 5-HT1A receptor expressed in CHO cells after 90 mins by beta-arrestin-2 recruitment assay relative to 5-HT. The class given is cell-based. Summed up:
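PathHunter enzyme-complementation β-arrestin-2 recruitment in CHO-K1 cells carrying HTR1A, 10^4 cells/well, plated 24–48 h at 37 °C before use. Compounds from methanol stocks, final 0.1–100 μM, applied for 90 min at 37 °C. Detection reagents then added for 60 min at room temperature, luminescence read. Pooled from 3–4 independent experiments in duplicate, with 5-HT on every plate as reference.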
On the technique in general: Recruitment of arrestin is a read-out of receptor activation apart from second messengers.

Assay [5] has the same target. Briefly: Agonist activity at human 5-HT1A receptor expressed in CHO cells assessed as ERK1/2 phosphorylation at 1 uM after 5 mins by Western blot analysis relative to control. Type of assay: cell-based. Summed up:
(§1)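 CHO-1A cells (2 × 10^5/well) grown 24 h, then 24 h serum-free. Agonists given at 1 μM in medium with 5 μM pargyline and 2.5 mM theophylline for 5 min at 37 °C. Lysates in SDS buffer with protease/phosphatase inhibitors. Phospho-ERK1/2 Western blot densitometry normalized to calnexin, untreated baseline subtracted, 5-HT set as 100%. Three experiments in triplicate, one-way ANOVA with Dunnett's test against untreated.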

Assay [6] has the same target. Briefly: Ratio for agonist activity at human 5-HT1A receptor expressed in CHO cells by forskolin-stimulated cAMP accumulation assay to agonist activity at human 5-HT1A receptor expressed in CHO cells by beta-arrestin-2 recruitment assay. Type of assay: functional, cell-based.
For assay [7], the target named is T1, 5-hydroxytryptamine receptor 1A. Briefly: Agonist activity at human 5-HT1A receptor expressed in CHO cells after 90 mins by beta-arrestin-2 recruitment assay. The class given is cell-based. Summed up: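 PathHunter enzyme-complementation β-arrestin-2 recruitment in CHO-K1 cells carrying HTR1A, 10^4 cells/well, plated 24–48 h at 37 °C before use. Compounds from methanol stocks, final 0.1–100 μM, applied for 90 min at 37 °C. Detection reagents then added for 60 min at room temperature, luminescence read.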

The target in assay [8] is T2, 5-hydroxytryptamine receptor 1A (Homo sapiens). Briefly: Agonist activity at human 5-HT1A receptor expressed in CHO cells assessed as ERK1/2 phosphorylation at 1 uM after 5 mins by Western blot analysis relative to 5-HT. Type of assay: cell-based. Summed up: as §1
A general note: Immunoblotting shows a protein as a band on a membrane.

Each structure is given as a SMILES string. Activity calls are given as the source filed them. No cut-off for these calls is given here.

For `COc1cccc2c(CCCN3CCN(c4ccccn4)CC3)cccc12`, the Ki (usually the dissociation constant of the complex between target and ligand, obtained from inhibition or displacement) in assay [1] turned out to be 0.38 nM. Also, the EC50 (as a rule, the midpoint of the concentration-response curve) in assay [2] is 1.26 nM. Also, the results for the maximal effect (Emax) in assay [3] and in assay [4] were 53.6% and 10.7%, respectively. Besides, the outcome in assay [5] was inactive.

As for `CCCN(CCC)C1CCc2cccc(O)c2C1` (racemic), the Emax (commonly the greatest response seen or fitted, relative to the assay's reference) in assay [4] worked out at 44.5%.

For the compound `COc1cccc2c1CCC/C2=C\CCN1CCN(c2ccccn2)CC1`, in assay [6], the Ratio is below 10. The inhibition constant Ki in assay [1] was 0.31 nM. Besides, the EC50 was 2.95 nM in assay [2] and 3390 nM in assay [7]. In addition, the Emax was 66.9% in assay [3] and 22.8% in assay [4].

In the case of `NCCc1c[nH]c2ccc(O)cc12`, the fold change (FC) in assay [5] worked out at 6.4.

Take `COc1ccc2c(c1)CC(CCN1CCN(c3ccccn3)CC1)CC2` (stereo unspecified): in assay [6], the Ratio was below 10. Further, the inhibition constant Ki in assay [1] amounted to 0.16 nM. In addition, the half-maximal effective concentration (EC50) was 20.9 nM in assay [2] and 3.55 nM in assay [7]. Also, the maximal response (Emax) in assay [3] stood at 73.5%; in assay [4], 35.9%.

With `COc1cccc(CCCCN2CCN(c3ccccn3)CC2)c1`, the Ki in assay [1] was 23 nM. Besides, the results for the Emax in assay [3] and in assay [4] were 53.4% and 5.9%, respectively.

Take `COc1cccc2c1CCCC2CCCN1CCN(c2ccccn2)CC1` (stereo unspecified): the Ki in assay [1] was 0.48 nM. The 50% effective concentration (EC50) in assay [2] was 0.776 nM.

On to `COc1cccc([C@H]2CC[C@H](N3CCN(c4ccccn4)CC3)CC2)c1`, for which, in assay [6], the Ratio is below 10. Also, in assay [1], the inhibition constant Ki stood at 0.028 nM. Moreover, the EC50 in assay [2] is 0.794 nM; in assay [7], 0.324 nM. For the same compound, the Emax in assay [3] worked out at 69.5%; in assay [4], 27.9%. For the same compound, the Activity in assay [8] is 30.4%.
